ATG4B inh: inhibitors of human ATG4B cysteine protease | Q9Y4P1 | ATG4B cleavage of LC3-PLA2, NBD-HPC fluorescence, 1 h | inhibition, % at 8.33 µM | 340,000 compounds, 0.51% hits | AID 504462; in the data active = inhibition above about 40%
Target sequence (Q9Y4P1 whole entry, looked up): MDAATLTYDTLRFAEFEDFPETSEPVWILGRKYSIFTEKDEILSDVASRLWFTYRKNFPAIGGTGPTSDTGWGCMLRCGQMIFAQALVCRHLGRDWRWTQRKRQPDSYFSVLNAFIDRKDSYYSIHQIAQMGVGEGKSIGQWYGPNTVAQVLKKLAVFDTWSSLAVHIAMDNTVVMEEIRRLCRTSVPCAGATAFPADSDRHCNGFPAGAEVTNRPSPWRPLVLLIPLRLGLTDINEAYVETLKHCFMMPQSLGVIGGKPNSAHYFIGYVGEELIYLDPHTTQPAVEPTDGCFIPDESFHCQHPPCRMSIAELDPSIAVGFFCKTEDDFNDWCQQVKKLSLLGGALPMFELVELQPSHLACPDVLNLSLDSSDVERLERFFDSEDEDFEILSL
IMP-1 inh: inhibitors of Pseudomonas aeruginosa IMP-1 metallo-beta-lactamase. purified IMP-1, nitrocefin hydrolysis, epi-absorbance fluorescence. AID 1556. inhibition, % at 5.6 µM. 290,000 compounds, 0.45% hits;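 active = inhibition above the mean plus 3 SD of all compounds in the same screening run, cut at about 4.5% in these data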;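 also: 0% = IMP-1 with DMSO and 100% = DMSO wells lacking enzyme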
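system = purified recombinant IMP-1 beta-lactamase | amount = 0.2 nM IMP-1, as dispensed | medium = HEPES buffer pH 7.1 with ZnSO4 and Brij 35 | times = 25 °C, 15 min preincubation, 25 min reaction | detection = plate fluorescence quenching by hydrolysis product, ex 480/em 530 nm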
VIM-2 inhibitor: inhibitors of Pseudomonas aeruginosa VIM-2 metallo-beta-lactamase; purified VIM-2, nitrocefin hydrolysis, epi-absorbance fluorescence; inhibition, % at 5.6 µM; 290,000 compounds, 0.89% hits; AID 1527;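 active = inhibition above the mean of all tested compounds plus 3 SD, cutoff set per screening run, cut at about 7.5% in these data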;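 also: red hydrolysis product quenches plate fluorescence so inhibitors raise well fluorescence; 0% = enzyme with DMSO and 100% = DMSO without enzyme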
HKDC1 inhibitor: HKDC1 (human) hexokinase inhibition; Q2TB90; recombinant HKDC1, G6PDH/diaphorase resazurin coupled fluorescence; inhibition, % at 20 µM; 340,000 compounds, 0.16% hits;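 active = inhibition above about 35% when tested at 20 µM, limit read from the data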;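 also: plate controls were DMSO wells with enzyme for no effect and DMSO wells lacking enzyme for full effect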
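Assay system – recombinant HKDC1 (HK5) hexokinase enzyme, produced in-house · Input – HKDC1 at 5 µg/mL · Reagent – glucose plus 1 mM ATP as hexokinase substrates · Timing – 90 min reaction incubation at room temperature, dark · Measured by – G6PDH/diaphorase-coupled fluorescence, 1 mM NADP, 100 µM resazurin, 525/613 nm · Benchmarks – DMSO-enzyme wells negative, buffer-substituted wells positive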
PvdQ inh: blocks Pseudomonas aeruginosa PvdQ acylase activity. inhibition, % at 10 µM. 340,000 compounds, 0.063% hits. purified PvdQ acylase, fluorescence plate reader. AID 488965; in the data active = inhibition above about 30%, passing the limit was not always enough;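 also: 0% = vehicle neutral wells and 100% = reference inhibitor wells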
MIN6 prolif: MIN6 beta-cell proliferation induction. MIN6 cells proliferation, ATPlite luminescence, 48 h; cells starved in 0.2% serum; 100% = growth in 10% serum. proliferation, % at 10 µM. 330,000 compounds, 0.29% hits. AID 2380;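 active = compounds whose signal lies at least 3.5 SD above the mean of all wells on their plate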;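 also: 0% = DMSO-treated cells in low-serum medium and 100% = 10% serum control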
HKDC1 act conf: confirmation of human HKDC1 activators. inhibition, % at 20 µM. recombinant HKDC1, G6PDH/diaphorase resazurin fluorescence; stronger effect = lower value. AID 504708. shares compounds with HKDC1 inhibitor. 740 compounds, 14% hits;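 active = inhibition at or below a set negative limit, negative inhibition meaning the enzyme was activated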
The depositor's hits bear a star; . = not tested or not shown. This is a sample that favours compounds with a hit; in the whole collection about 2% have one here.

SMILES	ATG4B inh	IMP-1 inh	VIM-2 inhibitor	HKDC1 inhibitor	PvdQ inh	MIN6 prolif	HKDC1 act conf
Cc1cc2nc(/N=C(\N)NC(=O)C(C)C)nc(C)c2cc1C	-10	-3	0	2	-7	-3	.
COc1ccc(N(C(=O)Cc2cccs2)C(C(=O)NC2CCCC2)c2ccncc2)cc1 (stereo not drawn)	-2	-2	-3	-4	-13	0	.
Cc1cccc(-n2c3nc(=O)[nH]c(=O)c-3cc3cc([N+](=O)[O-])ccc32)c1	7	-1	-3	42*	0	.	47
O=C(COC(=O)c1n[nH]c2ccccc12)c1cccc(Br)c1	-2	-3	-1	38*	-6	-3	-30*
CCOc1cc(/C=C(\CC(=O)O)c2nc3ccccc3s2)ccc1OC	-3	-1	1	-2	-6	-4	.
O=C(O)C=C1C2CC3CC(C2)CC1C3	3	-6	-3	-10	-9	-2	.
COc1ccc(CCc2nnc(CCC(=O)NCc3ccc4ncccc4c3)o2)cc1	-11	-1	-1	-9	-2	-4	.
Clc1ccccc1Nc1nnc(-c2ccncc2)s1	-7	-1	-2	-5	-3	0	.
COc1cccc(-n2c(N)c(C(=O)Nc3c(C)n(C)n(-c4ccccc4)c3=O)c3nc4ccccc4nc32)c1	1	0	2	36*	12	-3	28
NC(=O)c1ccc(SCC(=O)OCC(=O)N2CCN(C(=O)c3ccco3)CC2)c([N+](=O)[O-])c1	-2	.	.	-2	-7	2	.
O=C(c1ccc2c3c(cccc13)CC2)C1CCCN(Cc2cccnc2)C1 (stereo not drawn)	-6	-3	-2	3	-12	-1	.
Cc1cccc(C)c1NCc1n[nH]c(=S)n1-c1ccccc1	4	-4	-4	-8	-4	2	.
COc1ccccc1N(CC(=O)N/N=C/c1c(O)ccc2ccccc12)S(C)(=O)=O	-41	0	1	-40	-11	-4	-28
CSc1ccc(Cl)c(C(=O)Nc2ccc(OCC(N)=O)cc2)c1	9	-2	-3	-4	16	1	.
Cc1nn(CCC(=O)NNC(=S)Nc2cccc(Cl)c2)c(C)c1[N+](=O)[O-]	13	-5	7	3	-16	1	.
CCCCC(=O)NC(c1ccc(N(CC)CC)cc1)c1ccc2cccnc2c1O (stereo not drawn)	9	-5	-5	-46	10	-3	-59*
Cc1cccc2c(N=NC(=O)c3ccc(NS(=O)(=O)c4cccs4)cc3)c(O)[nH]c12	-4	.	.	36*	-9	-5	63
CCc1ncc(C)nc1CC	-12	.	.	-6	-10	-3	.
CCS(=O)(=O)N1CCC(C(=O)NCc2ccco2)CC1	-5	-2	-3	-3	-7	2	.
Cc1ccc2nc(C)cc(NCCO)c2c1	-10	0	0	1	-11	0	.
CCOc1ccc(/C=C2/SC(=S)N(CCC(=O)Nc3ccc(C(=O)O)cc3)C2=O)cc1	11	-4	0	43*	3	-5	-42*
CN1CCN(c2nc(-c3ccncc3)nc3ccccc23)CC1	-11	-4	7	-1	3	1	.
C=CCOc1ccc(CNc2ccc3[nH]c(=O)[nH]c3c2)cc1	3	-1	4	6	-12	-4	.
COc1cccc(C(=O)NCc2ccco2)c1	9	-5	-2	4	-11	-1	.
Cc1ccc(N=CC2=C(O)CC(c3ccccc3Cl)CC2=O)cc1 (stereo not drawn)	-6	-1	-2	-1	.	-2	.
SMILES	ATG4B inh	IMP-1 inh	VIM-2 inhibitor	HKDC1 inhibitor	PvdQ inh	MIN6 prolif	HKDC1 act conf
CCC(C)(C)NC(=O)C1CCC(CNS(=O)(=O)c2cccc3nsnc23)CC1 (stereo not drawn)	-2	-1	-2	51*	-7	-2	-12
Cc1occc1C(=O)N1CCCC(Nc2ccc(F)cc2)C1 (stereo not drawn)	0	-4	-3	1	-3	3	.
COc1ccc2sc(N3C(=O)CC(Cc4cccc(C)c4)C3=O)nc2c1 (stereo not drawn)	-21	-1	-1	-1	7	1	.
Cc1nc2cc(NC(=O)N3CCN(c4ccccn4)CC3)ccc2o1	12	-2	-4	-3	1	-3	.
O=C1C=C(NCc2ccccc2)c2ccccc2C1=O	40	-2	1	80*	-6	.	56
CC(=O)N1CCN(C2c3cccc4cccc(c34)C2NS(=O)(=O)c2ccccc2)CC1 (stereo not drawn)	-1	1	-3	-49	-18	-2	-45*
CSc1nc(N)nc2c1ncn2CC(=O)N[C@H](C)c1cccc2ccccc12	-11	.	.	-55	-13	0	-74*
CCN(CC)S(=O)(=O)c1ccc2c(c1)N(CC(=O)NCc1ccccn1)C(=O)CO2	-1	-1	-2	-3	0	-1	.
CCOC(=O)c1cc2c(=Cc3ccc(N(C)C)cc3)c3ccccc3n2[n+]1C	22	.	.	37*	8	.	-8
CC(NC(=O)Cc1ccsc1)c1ccc(Cl)cc1Cl (stereo not drawn)	4	-3	-3	3	-3	-5	.
Cc1ccc(/C=C/C(=O)c2ccc([N+](=O)[O-])o2)cc1	-1	.	.	46*	.	-7	19
O=C(NCCc1ccc(Cl)cc1)Nc1ccc(Cl)cc1	4	-1	1	0	-17	-3	.
Cc1cc(C)n2nc(SCc3nnc(SCc4ccccc4C)s3)nc2n1	3	-3	1	53*	-16	0	69
Cc1ccc(NC(=O)CN2C(=O)S/C(=C/c3ccc(-c4cccc(C(=O)O)c4)o3)C2=O)cc1	4	-3	-3	29	-8	.	.
N#Cc1cc2c(nc1SCC(O)CS(=O)(=O)Cc1ccccc1)CCCC2 (stereo not drawn)	2	-3	-4	0	-3	-3	.
CC(C)(C)c1ccc(-c2csc(NNC3=NCCCCC3)n2)cc1	-6	-5	-5	-61	-16	-5	-39*
COc1ccc(OC)c(CN2CCN(CC(=O)Nc3ccccc3C(=O)NC3CC3)CC2)c1	-14	.	.	-5	-14	2	.

Screens: PubChem, several laboratories
